In ChEMBL document CHEMBL4052674, “Discovery of novel quinazoline-2,4(1H,3H)-dione derivatives as potent PARP-2 selective inhibitors” (Bioorg Med Chem, 2017):

Columns and labels:
[1] = biological target: Poly [ADP-ribose] polymerase 2 (Homo sapiens, UniProt Q9UGN5); assay: Inhibition of recombinant human PARP-2 expressed in Escherichia coli BL21 (DE3) using sheared DNA as substrate in presence of biotinylated NAD after 1 hr by ELISA
Homo sapiens = organism: Homo sapiens; assay: Selectivity index, ratio of IC50 for recombinant human PARP-1 expressed in Escherichia coli BL21 (DE3) to IC50 for recombinant human PARP-2 expressed in Escherichia coli BL21 (DE3)
How it was run: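 Human recombinant PARP-1 and PARP-2, expressed from plasmid and purified, were tested for inhibition of enzyme activity by ELISA and by chemical quantitation of NAD⁺. IC50 for each isoform was averaged from two or three independent experiments. The selectivity value is the ratio of the PARP-1 IC50 to the PARP-2 IC50.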

[2] = biological target: Poly [ADP-ribose] polymerase 1 (Homo sapiens, UniProt P09874); assay: Inhibition of recombinant human PARP-1 expressed in Escherichia coli BL21 (DE3) using sheared DNA as substrate in presence of biotinylated NAD after 1 hr by ELISA
Sequence of Poly [ADP-ribose] polymerase 1 (P09874 whole entry): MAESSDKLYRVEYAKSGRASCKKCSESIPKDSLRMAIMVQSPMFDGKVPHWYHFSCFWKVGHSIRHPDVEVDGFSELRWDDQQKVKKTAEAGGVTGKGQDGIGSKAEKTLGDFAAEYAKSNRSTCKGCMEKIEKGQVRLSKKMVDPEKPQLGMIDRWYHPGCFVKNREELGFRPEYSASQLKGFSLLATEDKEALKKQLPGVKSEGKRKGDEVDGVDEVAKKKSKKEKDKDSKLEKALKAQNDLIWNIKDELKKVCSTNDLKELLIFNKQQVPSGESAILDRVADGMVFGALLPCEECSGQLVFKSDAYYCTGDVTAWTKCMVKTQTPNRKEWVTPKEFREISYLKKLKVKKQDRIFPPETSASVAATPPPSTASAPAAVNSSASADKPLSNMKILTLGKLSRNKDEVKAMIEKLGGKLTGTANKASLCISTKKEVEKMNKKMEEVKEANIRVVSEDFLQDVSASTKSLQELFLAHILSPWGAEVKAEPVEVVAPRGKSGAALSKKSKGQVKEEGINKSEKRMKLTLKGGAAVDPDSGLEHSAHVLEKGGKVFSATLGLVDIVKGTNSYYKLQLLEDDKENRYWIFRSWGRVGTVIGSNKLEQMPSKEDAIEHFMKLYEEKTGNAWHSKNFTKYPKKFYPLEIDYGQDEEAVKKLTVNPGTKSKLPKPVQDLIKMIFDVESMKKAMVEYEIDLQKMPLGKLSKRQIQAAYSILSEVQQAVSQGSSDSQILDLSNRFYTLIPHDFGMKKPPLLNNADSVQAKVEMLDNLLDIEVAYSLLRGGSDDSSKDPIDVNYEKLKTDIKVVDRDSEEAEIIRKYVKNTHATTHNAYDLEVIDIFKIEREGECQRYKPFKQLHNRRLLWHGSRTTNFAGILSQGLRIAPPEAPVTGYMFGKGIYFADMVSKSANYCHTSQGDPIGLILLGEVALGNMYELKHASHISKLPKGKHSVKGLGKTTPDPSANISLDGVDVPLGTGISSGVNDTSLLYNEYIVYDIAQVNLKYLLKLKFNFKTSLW

Sequence of Poly [ADP-ribose] polymerase 2 (Q9UGN5 whole entry): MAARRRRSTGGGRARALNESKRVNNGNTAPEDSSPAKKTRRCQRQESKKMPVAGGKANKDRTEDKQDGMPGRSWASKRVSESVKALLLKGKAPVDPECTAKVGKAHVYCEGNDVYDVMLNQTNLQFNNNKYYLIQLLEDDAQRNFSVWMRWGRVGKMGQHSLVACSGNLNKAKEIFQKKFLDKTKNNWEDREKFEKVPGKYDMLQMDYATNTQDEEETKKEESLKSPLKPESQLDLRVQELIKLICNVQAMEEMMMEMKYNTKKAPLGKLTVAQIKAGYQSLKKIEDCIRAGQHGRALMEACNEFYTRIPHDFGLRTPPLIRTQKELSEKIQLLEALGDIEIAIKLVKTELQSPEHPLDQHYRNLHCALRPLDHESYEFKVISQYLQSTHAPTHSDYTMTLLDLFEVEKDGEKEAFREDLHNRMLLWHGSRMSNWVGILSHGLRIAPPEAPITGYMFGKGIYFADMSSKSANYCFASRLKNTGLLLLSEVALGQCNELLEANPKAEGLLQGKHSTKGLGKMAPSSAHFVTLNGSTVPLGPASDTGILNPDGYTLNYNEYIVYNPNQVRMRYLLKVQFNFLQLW

| Compound | IC50 [1] [nM] | Ratio IC50 (Homo sapiens) | IC50 [2] [nM] |
| --- | --- | --- | --- |
| O=C(Nc1cc(Cn2c(=O)[nH]c(=O)c3ccccc32)cnc1F)[C@H]1CCN(C(=O)C2CC2)C1 | 4.5 | 12 | 54 |
| O=C(Nc1cc(Cn2c(=O)[nH]c(=O)c3ccccc32)cnc1F)[C@H]1CCN(CC(F)(F)F)C1 | 11.5 | 40.6 | 467 |
| O=C(Nc1cc(Cn2c(=O)[nH]c(=O)c3ccccc32)cnc1F)[C@H]1CCN(c2ccccc2)C1 | 4.1 | 22.8 | 92.6 |
| CC(C)(C)OC(=O)N1CC[C@H](C(=O)Nc2cc(Cn3c(=O)[nH]c(=O)c4ccccc43)ccc2N)C1 | > 100 | – | > 100 |
| CC(C)(C)OC(=O)N1CC[C@H](C(=O)Nc2cc(Cn3c(=O)[nH]c(=O)c4ccccc43)ccc2Cl)C1 | 9.1 | 0.7 | 6.2 |
| O=C(Nc1cc(Cn2c(=O)[nH]c(=O)c3ccccc32)cnc1Br)[C@H]1CCNC1 | > 100 | – | > 100 |
| O=C(Nc1cc(Cn2c(=O)[nH]c(=O)c3ccccc32)cnc1F)[C@H]1CCN(CCC2CC2)C1 | 1 | 1.8 | 1.4 |
| CC(C)(C)OC(=O)N1CC[C@H](C(=O)Nc2cc(Cn3c(=O)[nH]c(=O)c4ccccc43)ccc2O)C1 | > 100 | – | > 100 |
| O=C(Nc1cc(Cn2c(=O)[nH]c(=O)c3ccccc32)ccc1Br)[C@H]1CCNC1 | > 100 | – | > 100 |
| CC(C)(C)OC(=O)N1CC[C@H](C(=O)Nc2cc(Cn3c(=O)[nH]c(=O)c4ccccc43)cnc2F)C1 | 8.6 | 4.6 | 39.8 |
| CC(C)(C)OC(=O)N1CC[C@H](C(=O)Nc2cc(Cn3c(=O)[nH]c(=O)c4ccccc43)cnc2Br)C1 | > 100 | – | > 100 |
| O=C(Nc1cncc(Cn2c(=O)[nH]c(=O)c3ccccc32)c1)[C@H]1CCNC1 | 220 | 0.04 | 9.9 |
| O=C(Nc1cc(Cn2c(=O)[nH]c(=O)c3ccccc32)cnc1F)[C@H]1CCNC1 | 80 | 0.18 | 13.7 |
| CC(C)(C)OC(=O)N1CC[C@H](C(=O)Nc2cncc(Cn3c(=O)[nH]c(=O)c4ccccc43)c2)C1 | > 100 | – | > 100 |
| CC(C)(C)OC(=O)N1CC[C@H](C(=O)Nc2cc(Cn3c(=O)[nH]c(=O)c4ccccc43)cnc2Cl)C1 | 12.2 | 19 | 232 |
| O=C(Nc1cc(Cn2c(=O)[nH]c(=O)c3ccccc32)ccc1[N+](=O)[O-])[C@H]1CCNC1 | > 100 | – | > 100 |
| O=C(Nc1cc(Cn2c(=O)[nH]c(=O)c3ccccc32)cnc1F)[C@H]1CCN(CC2CC2)C1 | 3.6 | 1.6 | 5.7 |
| O=C(Nc1cc(Cn2c(=O)[nH]c(=O)c3ccccc32)cnc1F)[C@H]1CCN(CCC(F)(F)F)C1 | 2.9 | 1 | 3.1 |
| CC(C)(C)OC(=O)N1CC[C@H](C(=O)Nc2cc(Cn3c(=O)[nH]c(=O)c4ccccc43)ccc2Br)C1 | 68 | 5.1 | 346 |
| CC(C)(C)OC(=O)N1CC[C@H](C(=O)Nc2cc(Cn3c(=O)[nH]c(=O)c4ccccc43)ccc2[N+](=O)[O-])C1 | > 100 | – | > 100 |
| O=C(Nc1cc(Cn2c(=O)[nH]c(=O)c3ccccc32)cnc1F)[C@H]1CCN(Cc2ccccc2)C1 | 5.4 | 2.5 | 13.3 |
| O=C(Nc1cc(Cn2c(=O)[nH]c(=O)c3ccccc32)cnc1F)[C@H]1CCN(C2CCC(F)(F)CC2)C1 | 11.9 | 6.8 | 81 |
| O=C(Nc1cc(Cn2c(=O)[nH]c(=O)c3ccccc32)ccc1Cl)[C@H]1CCNC1 | > 100 | – | > 100 |
| O=C(Nc1cc(Cn2c(=O)[nH]c(=O)c3ccccc32)cnc1Cl)[C@H]1CCNC1 | 40 | 4.4 | 174 |
| O=C(Nc1cc(Cn2c(=O)[nH]c(=O)c3ccccc32)cnc1F)[C@H]1CCN(Cc2ccncc2)C1 | 5.8 | 10.7 | 62 |
